One assay has as its system HCT-116. In words: Growth inhibition of human HCT116 cells by MTT assay. It is filed as functional, cell-based. In a few lines:
(§1)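 MTT cytotoxicity assay in human colon adenocarcinoma HCT116 cells and murine NIH 3T3 fibroblast cells treated with the novel 5-aza-ellipticine derivatives; toxicity read by MTT reduction.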
On the technique in general: Tetrazolium dyes change colour on reduction, which living cells bring about.

For a further assay, the system named is NIH3T3. In words: Growth inhibition of mouse NIH3T3 cells by MTT assay. The class given is cell-based. In a few lines: as §1
The species entered for another assay is Homo sapiens. In words: Inhibition of topoisomerase 2-mediated kDNA de-catenation. A digest of the protocol: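 Topoisomerase II decatenation of kinetoplast DNA (kDNA), run with a commercial kit following the manufacturer's recommended procedure. Decatenation depends on topo II double-strand break and re-ligation. A known topo II-active reference agent served as positive control.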

The source made the active and inactive calls. The rule behind the calls is not given here. A value given as a limit tells only on which side of the number the result lay.

Turning to `Cc1c2ccncc2c(C)c2c1[nH]c1ccccc12` [ELLIPTECINE], the IC50 (in general, the concentration that gives 50% inhibition) was determined as 300 nM in the assay on HCT-116 and 3 nM with NIH3T3. Further, the outcome in the assay filed under Homo sapiens was Active.

As for `CC[n+]1c2ccnc(NCCCNCCCN)c2c(C)c2c3cc(OC)ccc3[nH]c21`, in the assay on HCT-116, it took 400 nM to reach half-maximal inhibition (IC50).

For `COc1ccc2[nH]c3nc4ccnc(Cl)c4c(C)c3c2c1`, the IC50 with HCT-116 and with NIH3T3 was over 1000 nM throughout.

With `COc1ccc2[nH]c3c(c(C)c4c(NCCCN5CCN(CCCN)CC5)nccc4[n+]3C)c2c1`, in the assay with HCT-116, the IC50 was over 10000 nM.

In the assay with HCT-116, `CC[n+]1c2ccnc(NCCCNCCCNc3nccc4c3c(C)c3c5cc(OC)ccc5[nH]c3[n+]4CC)c2c(C)c2c3cc(OC)ccc3[nH]c21` displayed an IC50 of 300 nM.

In the assay with NIH3T3, `COc1ccc2[nH]c3nc4ccnc(NCCCNCCCN)c4c(C)c3c2c1` gave an IC50 of 1000 nM.

In turn, `COc1ccc2[nH]c3c(c(C)c4c(NCCCNCCCN)nccc4[n+]3C)c2c1` showed an IC50 in the assay on HCT-116 of 2000 nM.

Consider `COc1ccc2[nH]c3c(C)c4ccnc(NCCCN(C)CCCN)c4c(C)c3c2c1`, for which the IC50 worked out at 70 nM in the assay on HCT-116 and 20 nM in the assay on NIH3T3.

In the case of `COc1ccc2[nH]c3c(c(C)c4c(O)nccc4[n+]3C)c2c1`, inhibition in the assay on HCT-116 was half-maximal at 200 nM (IC50).

As for `CC[n+]1c2ccnc(O)c2c(C)c2c3cc(OC)ccc3[nH]c21`, in the assay with HCT-116, 3000 nM corresponded to half-maximal inhibition (IC50).

With `COc1ccc2[nH]c3nc4ccnc(NCCCN(C)CCCN)c4c(C)c3c2c1`, the IC50 in the assay on HCT-116 came out at 300 nM; in the assay with NIH3T3, 600 nM. The result in the assay filed under Homo sapiens was Active.

(Values after ChEMBL document CHEMBL1139204, “Synthesis and biological activity of 5-aza-ellipticine derivatives” (Bioorg Med Chem Lett, 2007).)
